Assay results from ChEMBL document CHEMBL1127619, “Synthesis of naltrexone-derived delta-opioid antagonists. Role of conformation of the delta address moiety” (J Med Chem, 1994).

How the values were obtained:
[1] = target: T1, Delta-type opioid receptor (Rattus norvegicus, UniProt P33533); assay: Tested for binding activity against delta1 opioid receptor using [3H]DPDPE ligand
[2] = target: Delta-type opioid receptor (Mus musculus) (UniProt P32300); details: 100 nM
[3] = target: Kappa-type opioid receptor (Cavia porcellus) (UniProt P41144); details: 100 nM
Chain of Kappa-type opioid receptor (Cavia porcellus) (P41144 whole entry): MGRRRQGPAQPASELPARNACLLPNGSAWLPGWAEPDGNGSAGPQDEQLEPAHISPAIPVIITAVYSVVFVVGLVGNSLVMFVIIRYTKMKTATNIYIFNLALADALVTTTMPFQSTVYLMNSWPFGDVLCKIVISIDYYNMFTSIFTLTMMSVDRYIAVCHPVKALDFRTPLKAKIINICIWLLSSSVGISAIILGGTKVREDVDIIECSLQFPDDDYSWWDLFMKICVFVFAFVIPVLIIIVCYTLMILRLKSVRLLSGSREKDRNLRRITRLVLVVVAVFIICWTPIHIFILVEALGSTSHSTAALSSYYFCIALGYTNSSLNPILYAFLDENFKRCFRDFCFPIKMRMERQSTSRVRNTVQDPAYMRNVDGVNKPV

[4] = target: Kappa-type opioid receptor (Cavia porcellus, UniProt P41144); assay: Tested for binding activity against kappa opioid receptor using [3H]U-69593 ligand
Chain of Kappa-type opioid receptor (P41144 whole entry): as above
How it was run: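 Guinea pig brain membranes; competition of test ligand against the tritiated radioligand selective for each site: [3H]DPDPE (δ1), [3H]U69593 (κ), [3H]DAMGO (μ). Ki values derived from the competition curves.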

[5] = organism: Mus musculus; assay: Antagonism of antinociceptive effect of delta 2 selective agonist DSLET in mice (control); assay type: functional
How it was run: (§1)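 Mouse tail-flick assay; agonist given icv without antagonist pretreatment, timed so its peak effect fell at the centre of the observation period. Control ED50 derived, expressed as nmol/mouse for DPDPE and DSLET and as µmol/kg for morphine and U50488.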

[6] = organism: Mus musculus; assay: Antagonism of antinociceptive effect of mu receptor selective agonist morphine in mice (control); assay type: functional; how it was run: as §1
[7] = organism: Mus musculus; assay: Antagonism of antinociceptive effect of kappa receptor selective agonist U-50,488 in mice (control); assay type: functional; how it was run: as §1
[8] = target: Kappa-type opioid receptor (Cavia porcellus) (UniProt P41144); details: 100 nM; remark: listed apart in the source
[9] = system: Mus musculus; assay: Antagonism of antinociceptive effect of delta 2 selective agonist DSLET in mice, icv (treated); assay type: functional; details: central
[10] = target: T1, Delta-type opioid receptor; assay: Tested for binding activity against delta opioid receptor using [3H]naltridole ligand
[11] = target: Mu-type opioid receptor (Cavia porcellus) (UniProt P97266); details: 100 nM
Chain of Mu-type opioid receptor (Cavia porcellus) (P97266 whole entry): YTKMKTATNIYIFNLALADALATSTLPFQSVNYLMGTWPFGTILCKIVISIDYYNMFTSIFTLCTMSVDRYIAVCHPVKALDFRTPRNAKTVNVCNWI

[12] = organism: Mus musculus; assay: Antagonism of antinociceptive effect of delta 1 selective agonist DPDPE in mice (control); assay type: functional; how it was run: as §1
[13] = system: Mus musculus; assay: Antagonism of antinociceptive effect of kappa receptor selective agonist U-50,488 in mice, icv (treated); assay type: functional; details: central
How it was run: (§2)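 Mice received 2 nmol antagonist icv, timed with the icv agonist so the antagonist peak (20 min) coincided with the centre of the tail-flick observation period. Treated ED50 is in nmol/mouse for DPDPE and DSLET and in µmol/kg for morphine and U50488. ED50 ratio is treated over control.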

[14] = system: Mus musculus; assay: Antagonism of antinociceptive effect of mu receptor selective agonist morphine in mice, icv (treated); assay type: functional; details: central; how it was run: as §2
[15] = system: Mus musculus; assay: Antagonism of antinociceptive effect of delta 1 selective agonist DPDPE in mice, icv (treated); assay type: functional; details: central

Chain of Delta-type opioid receptor (Mus musculus) (P32300 whole entry): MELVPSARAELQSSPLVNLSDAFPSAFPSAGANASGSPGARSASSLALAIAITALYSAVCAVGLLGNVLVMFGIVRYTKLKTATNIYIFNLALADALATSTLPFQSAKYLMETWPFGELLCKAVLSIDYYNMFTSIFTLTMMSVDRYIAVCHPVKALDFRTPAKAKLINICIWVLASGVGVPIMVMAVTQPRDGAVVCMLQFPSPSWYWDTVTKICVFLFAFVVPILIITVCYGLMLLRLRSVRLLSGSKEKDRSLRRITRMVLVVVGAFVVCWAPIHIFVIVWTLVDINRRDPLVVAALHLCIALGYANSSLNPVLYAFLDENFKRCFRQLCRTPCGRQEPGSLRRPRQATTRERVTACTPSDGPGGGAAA
T1 sequence (P33533 whole entry): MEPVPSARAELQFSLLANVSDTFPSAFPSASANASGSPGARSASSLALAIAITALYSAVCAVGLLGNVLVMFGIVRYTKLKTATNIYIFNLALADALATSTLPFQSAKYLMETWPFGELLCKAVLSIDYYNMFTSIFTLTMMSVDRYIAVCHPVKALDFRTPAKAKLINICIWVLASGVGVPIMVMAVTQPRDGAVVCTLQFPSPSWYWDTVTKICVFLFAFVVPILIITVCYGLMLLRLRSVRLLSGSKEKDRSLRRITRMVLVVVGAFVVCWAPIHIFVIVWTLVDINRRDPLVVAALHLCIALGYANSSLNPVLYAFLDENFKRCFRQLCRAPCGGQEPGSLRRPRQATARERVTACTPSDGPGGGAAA

Row | SMILES | Ke [2] [nM] | Ke [3] [nM] | Ki [4] [nM] | Ke [11] [nM] | further results
1 | Oc1ccc2c3c1O[C@H]1c4[nH]c5ccccc5c4C[C@@]4(O)[C@@H](C2)N(CC2CC2)CC[C@]314 [NALTRINDOLE] | – | – | – | – | Ki [1]: 7.2 pM
2 | O=C1/C(=C\c2ccccc2)C[C@@]2(O)[C@H]3Cc4ccc(O)c5c4[C@@]2(CCN3CC2CC2)[C@H]1O5 | 24 | 53 | 66 | – | –
3 | O=C1[C@@H]2Oc3c(O)ccc4c3[C@@]23CCN(CC2CC2)[C@H](C4)[C@]3(O)CC12Cc1ccccc1C2 | 0.78 | – | 12.5 | 4.2 | ED50 [5]: 0.7 uM mouse-1; ED50 [6]: 6.9 uM mouse-1; ED50 [7]: 8.6 uM mouse-1; Ke [8]: 105 nM; ED50 [9]: 2.8 µmol/kg; Ki [10]: 0.047 nM; ED50 [12]: 6.4 uM mouse-1; ED50 [13]: 12.2 µmol/kg; ED50 [14]: 21.1 µmol/kg; ED50 [15]: 46.3 µmol/kg
4 | Oc1ccc2c3c1O[C@H]1[C@H](Nc4ccccc4)CC[C@@]4(O)[C@@H](C2)N(CC2CC2)CC[C@]314 | 100 | 6 | 2.2 | 1.3 | –
5 | O=C1[C@@H](Cc2ccccc2)C[C@@]2(O)[C@H]3Cc4ccc(O)c5c4[C@@]2(CCN3CC2CC2)[C@H]1O5 | 1.5 | – | 25 | 21 | –
6 | Oc1ccc2c3c1O[C@H]1C4(CC[C@@]5(O)[C@@H](C2)N(CC2CC2)CC[C@]315)Oc1ccccc1O4 | – | – | 25 | 40 | –
7 | Oc1ccc2c3c1O[C@H]1[C@@H](Nc4ccccc4)CC[C@@]4(O)[C@@H](C2)N(CC2CC2)CC[C@]314 | 8.8 | 100 | 2.2 | 3.2 | –
8 | O=C1/C(=C/c2ccccc2)C[C@@]2(O)[C@H]3Cc4ccc(O)c5c4[C@@]2(CCN3CC2CC2)[C@H]1O5 [BNTX] | 2.9 | 100 | 5.9 | 8.3 | –
